Laboratory results published in publication PMC12900291 (European journal of medicinal chemistry, 2025).
≈ marks a conversion by molar mass, not a printed value. Where “and” joins values, the source holds several entries; their conditions need not be identical. Identical values can stand only once. Entries after “also recorded” stand apart in the source; their conditions may differ.

How the values were obtained:
[1] = Intrinsic clearance; type: in vitro ADME, human; settings: for Thalf: human liver S9 0.5 mg/mL, 1 μM compound, NADPH, 37 °C; for microsomal CLint at 1 μM: human, liver S9 fraction, pH 7.4
[2] = molecular target: T1, SERCA2a (Sus scrofa, UniProt P11607); experiment: oxalate-based Ca2+-uptake; type: biochemical, porcine; settings: cardiac SR
Summary of the method: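 Porcine left-ventricular SR vesicles (30 μg/mL) were prepared by differential centrifugation. Buffer: 50 mM MOPS, 100 mM KCl, 30 mg/mL sucrose, 10 mM potassium oxalate, 2 μM Fluo-4, free Ca2+ at pCa 8.0, 6.2 or 5.4, test compound 0.048–50 μM (two-fold series). Incubation 20 min at 22 °C, dark; 5 mM MgATP start; Fluo-4 decrease (ex 485/em 520 nm) tracked 15 min. Basal pCa 8.0 rate subtracted; Hill fit gives EC50 and % effect.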

[3] = molecular target: T1, SERCA2a; experiment: NADH-coupled enzyme-linked Ca2+-ATPase activity assay in cardiac SR vesicles; type: biochemical, porcine; settings: for EC50 / Ca2+-ATPase [Ca2+]MAX % effect / Ca2+-ATPase [Ca2+]MID % effect: cardiac SR; for Max increase (%): vs no compound
[4] = test system: HEK-293 cells; experiment: Cell viability; type: cell-based; settings: read-out: Cell viability IC50, 72 h exposure, MTT
Summary of the method: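 HEK-293.2sus cells were seeded at 9.6 × 10^3 cells/well and given a concentration gradient of test compound for 72 h at 37 °C, 5% CO2. MTT (0.5 mg/mL) was added for 3–4 h, medium removed, formazan dissolved in DMSO (15 min shaking, 21 °C), and A595 read. Cell-free background was subtracted, values taken relative to DMSO controls, and IC50 fitted by nonlinear least squares. n = 3–6.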

[5] = test system: SERCA1a; experiment: NADH-coupled Ca2+-ATPase activity assay in skeletal SR vesicles; type: biochemical, rabbit; settings: Table 5 vs Table S2
Summary of the method: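 Light SR came from rabbit skeletal white muscle by differential centrifugation and sucrose gradient. NADH-coupled assay: 4 μg/mL SR in 50 mM MOPS pH 7.0, 100 mM KCl, 1 mM EGTA, 0.2 mM NADH, 1 mM PEP, 10 IU/mL PK and LDH, 7 μM A23187, pCa 5.4/6.2/8.0. Test compound (0.048–50 μM) 20 min; 5 mM MgATP start; A340. pCa 8.0 rate subtracted; Hill fit gives EC50 and maximal % effect.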

[6] = Solubility assay in phosphate buffer, LC-MS/MS; type: physicochemical; settings: 50 mM phosphate buffer pH 7.4, 37 °C, 12 h
[7] = test system: cardiomyocytes; settings: cited from earlier work
[8] = molecular target: T1, SERCA2a; settings: earlier HTS study; cited from earlier work
[9] = molecular target: T1, SERCA2a; settings: earlier HTS study; cited from earlier work; remark: listed apart in the source
[10] = Ca2+-Uptake [Ca2+]MAX EC50 (μM), [Ca2+]MAX (pCa 5.4)
[11] = Ca2+-Uptake [Ca2+]MID EC50 (μM), [Ca2+]MID (pCa 6.2)
[12] = Ca2+-ATPase [Ca2+]MAX EC50 (μM), [Ca2+]MAX (pCa 5.4)
[13] = Ca2+-ATPase [Ca2+]MID EC50 (μM), [Ca2+]MID (pCa 6.2)
[14] = Ca2+-ATPase activity, [Ca2+]MAX (pCa 5.4), mean±SD, n=4-6

T1 sequence (P11607 1-997 isoform P11607-2): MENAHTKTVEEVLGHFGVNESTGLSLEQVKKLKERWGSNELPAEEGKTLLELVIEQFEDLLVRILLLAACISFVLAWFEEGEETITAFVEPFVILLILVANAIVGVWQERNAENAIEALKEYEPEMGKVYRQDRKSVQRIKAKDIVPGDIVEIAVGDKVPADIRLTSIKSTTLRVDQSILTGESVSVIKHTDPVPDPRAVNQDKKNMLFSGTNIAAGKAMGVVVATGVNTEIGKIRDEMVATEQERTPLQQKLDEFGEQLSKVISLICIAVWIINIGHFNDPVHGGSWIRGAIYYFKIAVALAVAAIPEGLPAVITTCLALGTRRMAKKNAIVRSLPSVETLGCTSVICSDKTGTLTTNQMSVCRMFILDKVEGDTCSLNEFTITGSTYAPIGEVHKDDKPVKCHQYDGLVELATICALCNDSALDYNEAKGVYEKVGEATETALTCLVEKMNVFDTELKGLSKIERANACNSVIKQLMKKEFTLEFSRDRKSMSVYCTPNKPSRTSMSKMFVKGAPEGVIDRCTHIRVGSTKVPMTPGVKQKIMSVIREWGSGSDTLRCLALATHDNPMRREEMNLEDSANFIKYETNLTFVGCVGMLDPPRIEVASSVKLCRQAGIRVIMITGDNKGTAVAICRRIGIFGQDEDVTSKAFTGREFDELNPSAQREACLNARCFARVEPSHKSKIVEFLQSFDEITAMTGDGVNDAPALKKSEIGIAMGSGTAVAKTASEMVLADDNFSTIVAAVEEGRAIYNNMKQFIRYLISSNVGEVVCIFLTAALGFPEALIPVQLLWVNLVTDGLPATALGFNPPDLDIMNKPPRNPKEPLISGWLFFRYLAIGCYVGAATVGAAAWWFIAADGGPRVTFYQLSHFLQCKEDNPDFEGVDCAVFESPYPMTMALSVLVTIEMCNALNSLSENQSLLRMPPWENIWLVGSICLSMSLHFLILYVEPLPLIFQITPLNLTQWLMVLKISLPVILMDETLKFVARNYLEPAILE

SMILES	Thalf [1]	microsomal CLint at 1 μM [1]	EC50 [2, 10]	EC50 [2, 11]	EC50 [3, 12]	EC50 [3, 13]	Max increase (%) [3, 14]	Max decrease (%) [3, 14]	Ca2+-ATPase [Ca2+]MAX % effect ([3]; [Ca2+]MAX (pCa 5.4))	Ca2+-Uptake [Ca2+]MAX % effect ([2]; [Ca2+]MAX (pCa 5.4))	Ca2+-Uptake [Ca2+]MAX EC50 (μM) ([2]; [Ca2+]MAX (pCa 5.4))	Ca2+-Uptake [Ca2+]MID % effect ([2]; [Ca2+]MID (pCa 6.2))	Ca2+-ATPase [Ca2+]MID % effect ([3]; [Ca2+]MID (pCa 6.2))	IC50 [4]	selectivity for SERCA1a (vs SERCA2a), ATPase activity ([5]; [Ca2+]MID)	Solubility [6]	selectivity for SERCA2a relative to SERCA1a, higher efficacy, ATPase activity ([5]; [Ca2+]MAX)	SR Ca2+ load / Ca2+ dynamics [7]	activation of SERCA2a Ca2+-uptake [8]	activation of SERCA2a ATPase activity [9]
CCCN(Cc1ccccc1OC)C(=O)c1ccc(Br)c(Br)c1 [Compound 23, 3,4-Dibromo-N-(2-methoxybenzyl)-N-propylbenzamide]	15.3 min	79 ± 19 µL/min/mg	> 50 µM	9.2 ± 1.5 µM	0.9 ± 0.38 µM	15.3 ± 4.1 µM	28±8.1%	28±9.0%	28±8.1%											
CCCCN(Cc1ccccc1OC)C(=O)c1cc(C)c(C)s1 [Compound 33, N-Butyl-N-(2-methoxybenzyl)-4,5-dimethylthiophene-2-carboxamide]	16.6 min	83 ± 4.2 µL/min/mg	1.1 ± 0.35 µM	0.63 ± 0.21 µM	4 ± 0.8 µM	3 ± 1 µM	72% and 72±8.5%		72±8.5%	22±5.6%	unchanged	15±7.0%	23±6.0%							
CCCN(Cc1ccccc1OC)C(=O)c1cc2c(s1)CCCC2 [Compound 8, N-(2-Methoxybenzyl)-N-propyl-4,5,6,7-tetrahydrobenzo[b]thiophene-2-carboxamide]	20.1 min	73 ± 9.3 µL/min/mg	1.1 ± 0.45 µM	> 50 µM	3.3 ± 0.5 µM	3.6 ± 2.8 µM	45% and 45±10%			8.8±2.3%	unchanged			29 ± 18 µM						
CCCN(Cc1ccccc1OC)C(=O)c1cccc(C(F)(F)F)c1 [Compound 21, N-(2-Methoxybenzyl)-N-propyl-3-(trifluoromethyl)benzamide]	10.3 min	133 ± 11 µL/min/mg	1.5 ± 0.33 µM	1 ± 0.86 µM	5.1 ± 2.1 µM	5.3 ± 1.3 µM	40±14%		40±14%	15±5.9%	increased	7.0±3.7%	25±7.4%	31 ± 16 µM	at least 8 fold					
CCCN(Cc1ccccc1OC)C(=O)c1cccc(Br)c1F [Compound 24, 3-Bromo-2-fluoro-N-(2-methoxybenzyl)-N-propylbenzamide]	51.3 min	25 ± 4 µL/min/mg	1.4 ± 0.65 µM	0.83 ± 0.3 µM	3.4 ± 0.29 µM	3.3 ± 1.9 µM	48±4.6%		48±4.6%	12±3.0%		8.5±3.3%	25±5.6%							
CCCN(Cc1ccccc1OC)C(=O)c1cc(F)cc(Br)c1 [Compound 26, 3-Bromo-5-fluoro-N-(2-methoxybenzyl)-N-propylbenzamide]	62.4 min	22 ± 1.1 µL/min/mg	0.54 ± 0.3 µM	> 50 µM	2.2 ± 0.27 µM	2.1 ± 0.88 µM	33±6.5%				decreased									
Cc1ccc2cccc(NC(=O)c3ccc(OC(C)C)cc3)c2n1 [CDN1163, reference compound]														63 µM						
CCCN(Cc1ccccc1OC)C(=O)c1ccc(F)c(Br)c1 [Compound 25, 3-Bromo-4-fluoro-N-(2-methoxybenzyl)-N-propylbenzamide]	74.5 min	15 ± 7.2 µL/min/mg	0.8 ± 0.57 µM	0.89 ± 0.4 µM	4 ± 2.1 µM	3.7 ± 0.73 µM	53% and 53±7.7%				decreased					507 ± 7 µg/mL (≈ 1330 µM)				
CCN(Cc1ccccc1OC)C(=O)c1cc(C)c(C)s1 [Compound 32, N-Ethyl-N-(2-methoxybenzyl)-4,5-dimethylthiophene-2-carboxamide]	34.7 min	37 ± 6.2 µL/min/mg	0.77 ± 0.57 µM	0.91 ± 0.85 µM	6.3 ± 1.8 µM	4.6 ± 2 µM	43±6.7%		43±6.7%	13±5.7%	decreased	6.0±1.6%	24±6.0%				at least 8 fold			
CCCN(Cc1ccccc1OC)C(=O)c1cccc(Br)c1 [Compound 22, 3-Bromo-N-(2-methoxybenzyl)-N-propylbenzamide]	23.8 min	56 ± 9 µL/min/mg	0.36 ± 0.14 µM	12.4 ± 8.4 µM	1.5 ± 0.31 µM	1.4 ± 0.8 µM	46±5.5%			11±3.8%	decreased									
CCCN(Cc1ccccc1OC)C(=O)c1cc(C)c(C)s1 [Compound 1, N-(2-Methoxybenzyl)-4,5-dimethyl-N-propylthiophene-2-carboxamide]	97.6 min	14 ± 1.1 µL/min/mg	1.1 ± 0.73 µM	0.46 ± 0.35 µM	5.3 ± 1.8 µM	6 ± 1.2 µM	57% and 57±13%											increase SR Ca^2+ load; also recorded: increased Ca^2+ dynamics and Ca^2+ load	24%	58%
COc1ccccc1CN(CCC(F)F)C(=O)c1cc(C)c(C)s1 [Compound 40, N-(3,3-Difluoropropyl)-N-(2-methoxybenzyl)-4,5-dimethylthiophene-2-carboxamide]							91% and 91±12.6%													
CCCN(Cc1ccccc1OC)C(=O)c1cc(C)cs1 [Compound 3, N-(2-Methoxybenzyl)-4-methyl-N-propylthiophene-2-carboxamide]							45±9.2%													
